Source: PubChem (Johns Hopkins Ion Channel Center)
Sampled rows, rich in hits. Any-hit rate of the full collection: about 3.1%.
KCNQ1 pot: potentiates or activates the human KCNQ1 potassium channel | P51787 | CHO-K1 KCNQ1, thallium flux FluxOR fluorescence; hits give high values | B-score at 10 µM | hit rate 0.35% among 310,000 | AID 2648;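 active = fluorescence ratio B-score, a plate-corrected score, at least three library SD, with initial intensity B-score within 5 SD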
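Material: CHO-K1 cells stably expressing KCNQ1. Medium: assay buffer for compound exposure, DMSO matched across wells. Reagent: K+/Tl+ depolarizing stimulus. Compound dosing: single-concentration screen. Times: 37 °C overnight plating, 90-min dark dye load, 20-min compound pretreatment. Technique: FluxOR Tl+ flux fluorescence.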
KCNK9 inh: inhibitors of human KCNK9 two-pore domain potassium channel; Q9NPC2; B-score at 10 µM; hit rate 1.2% among 310,000; HEK293 KCNK9, FluxOR thallium flux fluorescence; hits give low values; AID 488922;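 active = ratio B-score over 3 SD below the library mean, with starting fluorescence within 5 SD of its mean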;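 also: negative B-score means less thallium flux so channel inhibition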
KCNQ1 block: blocks the human KCNQ1 potassium channel; CHO-K1 KCNQ1, FluxOR thallium flux fluorescence; hits give high values; B-score at 10 µM; hit rate 1.3% among 310,000;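 active = compounds whose thallium flux B-score, printed positive for inhibition, exceeds three library SD while starting fluorescence stays within three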;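 also: channel opened by potassium depolarization with thallium stimulus after 20 min compound exposure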
KCNK3 inh: human KCNK3 channel inhibition, primary screen; O14649; CHO-KCNK3 thallium flux, FluxOR fluorescence; hits give low values; B-score at 10 µM; hit rate 0.84% among 340,000; AID 602410;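 active = B-score under library mean minus 4 SD, starting fluorescence ratio at most library mean plus 5 SD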;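 also: more negative B-score means stronger inhibition of thallium flux through KCNK3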
hERG protect: shields human hERG channel from block by proarrhythmic agents; Q12809; CHO-hERG, FluxOR thallium flux, dofetilide IC70 present; activation (rescue from dofetilide block), less the hit threshold, % at 10 µM; hit rate 0.51% among 310,000; AID 1511;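 active = activation above the mean of controls blocked by dofetilide plus 5 SD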;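 also: thallium influx through hERG after potassium depolarization seen as dye fluorescence rise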
An asterisk follows results filed as active; i = inactive; . = not tested or not shown.

SMILES	KCNQ1 pot	KCNK9 inh	KCNQ1 block	KCNK3 inh	hERG protect
COc1cccc(-c2cc(C(F)(F)F)nc(N3CCC(C)CC3)n2)c1	i	i	i	i	5.1*
CC1=CC2=NC(=O)/C(=C\c3cccn3CCOc3cccc(C)c3)C(=N)N2O1	i	-7*	i	i	-15
COC(=O)c1ccccc1NC(=O)CSc1nc(NC(=O)c2ccccc2)c2c(C)c(C)oc2n1	i	i	i	-10*	-3
CC(=O)Nc1ccc(NC(=O)CCNC(=O)c2ccccc2Cl)cc1	i	i	i	i	-3
O=C(NCc1ccc(Cl)cc1)c1n[nH]c([N+](=O)[O-])c1Cl	i	i	6*	i	-11
COC(=O)c1ccc(NC(=O)Nc2ccc(F)cc2)cc1	i	i	6*	i	-13
O=C1C=C(O)C(n2cncn2)C(c2ccc(F)cc2)C1 (configuration not stated)	i	i	i	i	5.2*
Cc1cccc2c1NC(=O)C21OCC(CO)([N+](=O)[O-])CO1 (configuration not stated)	i	i	i	i	-1
COc1cc(OC)c(OC)cc1/C=C/C(=O)OCC(=O)Nc1c(C)n(C)n(-c2ccccc2)c1=O	.	.	.	i	.
CCCCC(C(=O)O)C(C)CC(=O)NNC(=O)c1ccco1 (configuration not stated)	i	i	i	i	-8
CC(=O)c1ccc2c(c1)c(C#N)c1ccccc1[n+]2[O-]	i	i	11*	i	-23
NS(=O)(=O)c1ccc(CCNC(=O)C2CCN(C(=O)Nc3ccccc3)CC2)cc1	.	.	.	i	.
O=c1onc(-c2cccnc2)n1-c1ccccc1F	i	i	i	i	-7
CCC(C)N(C(=O)CSc1nnc2ccccn12)C1CCS(=O)(=O)C1 (configuration not stated)	.	.	.	i	.
CCCc1cc(=O)[nH]c(SCC(=O)NCC2COc3ccccc3O2)n1 (configuration not stated)	.	.	.	i	.
CCCCN1C(=O)/C(=C/C=C2\N(C)c3ccccc3C2(C)C)SC1=S	i	i	11*	.	-17
CCOc1ccccc1N1CCN(C(=O)c2ccc3c(c2)OCO3)CC1	i	i	i	i	-7
Oc1ccccc1CN1CCCN(Cc2ccccc2O)C1	i	i	i	i	5.0*
CC(C)NC(=O)C(c1ccc(F)cc1)N(C(=O)CCC(=O)Nc1ccccn1)C1CCCCC1 (configuration not stated)	i	i	i	i	-2
CCc1ccc2nc(NC(=O)c3cc(C)on3)sc2c1	29*	i	i	i	9.4*
Cc1cc(N2C(=O)C=CC2=O)c([N+](=O)[O-])cc1C	i	i	i	i	-28
Cn1c(Cc2cccc3ccccc23)nnc1SCc1ccc([N+](=O)[O-])cc1	i	i	i	i	-6
O=C(c1cc(-c2ccccc2)nc2ccccc12)N1CCCC1	i	i	i	i	-8
Cc1ccccc1N(CC(=O)NC1CCCC1)C(=O)c1oc(C(C)(C)C)cc1C	i	i	i	i	-9
CCCN(CCC)C(=S)NC(=O)c1ccc(-c2ccccc2)cc1	9*	i	i	i	19*
SMILES	KCNQ1 pot	KCNK9 inh	KCNQ1 block	KCNK3 inh	hERG protect
C=CCOc1ccc(/C=N/NC(=O)CN2CCOCC2)cc1OCC	i	i	i	i	-6
CCOC1=C/C(=C/c2c(N)n3nc(-c4ccccc4)sc3nc2=O)C=CC1=O	i	i	10*	i	-15
CCCCOc1cc(=O)[nH]c(=O)[nH]1	i	i	i	i	4.7*
O=C(O)c1ccc(NC(=S)NC(=O)c2cccc(COc3ccccc3)c2)cc1	i	i	6*	i	-10
COc1ccc(N(CC(=O)N2CCN(Cc3ccccc3)CC2)S(C)(=O)=O)cc1OC	i	i	i	i	9.3*
NC(=O)c1ncn([C@@H]2O[C@H](CNCc3ccc(OCC(=O)Nc4ccccn4)cc3)[C@@H](O)[C@H]2O)n1	.	.	.	i	.
Cc1cccc(N2CCN(C(=O)CNC(=O)c3cccc([N+](=O)[O-])c3)CC2)c1C	i	i	i	i	12*
